“Also recorded” adds a separate entry of the source.
System: male albino mice
Experiment: Neurotoxicity, rotarod test
Type: in vivo
Conditions: 0.5 and 4 h
Method in brief: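 Male albino mice (25–30 g) were trained on a rotating rod (3.2 cm outer diameter, 10 rpm). Test compound was given at 30, 100 and 300 mg/kg, and mice were checked at 0.5 and 4 h. Neurotoxicity was failure to keep balance on the rod for 1 min, across three trials. The toxic dose was the dose at which 50% of animals fell.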

| SMILES | Neurotoxicity (result in words) |
| --- | --- |
| Cc1ccc2ccc(C(/C=C/c3c[nH]c4ccccc34)N3C=CC(C(=O)O)C=C3)cc2c1 (centres unmarked) [5i, (E)-1-(3-(1H-indol-3-yl)-1-(7-methylnaphthalen-2-yl)allyl)-1,4-dihydropyridine-4-carboxylic acid] | neurotoxic |
| COc1ccc2ccc(C(/C=C/c3c[nH]c4ccccc34)N3C=CC(C(=O)O)C=C3)cc2c1 (centres unmarked) [5g, (E)-1-(3-(1H-indol-3-yl)-1-(7-methoxynaphthalen-2-yl)allyl)-1,4-dihydropyridine-4-carboxylic acid] | neurotoxic; also recorded: motor impairing |

Reference: paper PMC10790741 (Journal of Pharmacy & Bioallied Sciences, 2023)
